From ChEMBL document CHEMBL1833940, “Discovery of 3-(2,6-dichloro-3,5-dimethoxy-phenyl)-1-{6-[4-(4-ethyl-piperazin-1-yl)-phenylamino]-pyrimidin-4-yl}-1-methyl-urea (NVP-BGJ398), a potent and selective inhibitor of the fibroblast growth factor receptor family of receptor tyrosine kinase” (J Med Chem, 2011)

Columns and labels:
[1] = biological target: Tyrosine-protein kinase Lck (Homo sapiens, UniProt P06239); experiment: Inhibition of recombinant LCK kinase
How it was run: (§1)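 Purified recombinant kinases under optimized conditions, with peptide substrates and ATP at each kinase's Km. Phosphorylation was read out by microfluidic mobility shift, and IC50 values were obtained.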

Tumour [2] = experiment: Drug uptake in tumour of nude Rowett rat bearing human RT112 cells at 8.51 mg/kg, po administered as a single dose after 7 hrs by LC-MS/MS analysis; format: ADME, organism-based, Neoplasm, RT-112; parameters: dose 8.51 mg/kg, route oral; conditions: in vivo
How it was run: (§2)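 Nude Rowett rats bearing subcutaneous RT112 tumors (n = 4) received a single gavage of monophosphate salt at 4.25 or 8.51 mg/kg free base in acetate buffer pH 4.6/PEG300. Tumors were collected at intervals after dosing, frozen and homogenized in an equal volume of ice-cold PBS. Compound levels were measured by LC-MS/MS (LOQ 3 ng/mL).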

[3] = biological target: Vascular endothelial growth factor receptor 2 (Homo sapiens, UniProt P35968); experiment: Inhibition of recombinant VEGFR2; how it was run: as §1
RT-112 [4] = experiment: Antitumor activity against human RT112 cells xenografted in nude Rowett rat assessed as tumour regression at 10 mg/kg, po qd administered for 20 days; format: functional
How it was run: (§3)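 Female nude Rowett rats aged 6–9 weeks were given 1×10^6 RT112 cells subcutaneously in HBSS/50% Matrigel. Treatment began at about 100 mm3 mean tumor volume (n = 8): monophosphate salt in acetate buffer pH 4.6/PEG300 (1:1) by gavage, 5 mL/kg, at 5, 10, 15 mg/kg/qd free base for 20 days. Tumors were measured by caliper (L×W×H×π/6). Readouts were T/C and % regression from start volume.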

[5] = biological target: Mitogen-activated protein kinase 12 (Homo sapiens, UniProt P53778); experiment: Inhibition of recombinant p38-gamma
How it was run: (§4)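 Purified recombinant kinases under optimized conditions with peptide substrates. ATP was set at each kinase's Km. Phosphorylation was read by microfluidic mobility-shift separation of substrate and product; IC50 determined.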

[6] = biological target: Casein kinase I isoform gamma-3 (Homo sapiens, UniProt Q9Y6M4); experiment: Inhibition of recombinant CK1-gamma3; how it was run: as §4
Casein kinase I isoform gamma-3, sequence (Q9Y6M4 whole entry, canonical isoform): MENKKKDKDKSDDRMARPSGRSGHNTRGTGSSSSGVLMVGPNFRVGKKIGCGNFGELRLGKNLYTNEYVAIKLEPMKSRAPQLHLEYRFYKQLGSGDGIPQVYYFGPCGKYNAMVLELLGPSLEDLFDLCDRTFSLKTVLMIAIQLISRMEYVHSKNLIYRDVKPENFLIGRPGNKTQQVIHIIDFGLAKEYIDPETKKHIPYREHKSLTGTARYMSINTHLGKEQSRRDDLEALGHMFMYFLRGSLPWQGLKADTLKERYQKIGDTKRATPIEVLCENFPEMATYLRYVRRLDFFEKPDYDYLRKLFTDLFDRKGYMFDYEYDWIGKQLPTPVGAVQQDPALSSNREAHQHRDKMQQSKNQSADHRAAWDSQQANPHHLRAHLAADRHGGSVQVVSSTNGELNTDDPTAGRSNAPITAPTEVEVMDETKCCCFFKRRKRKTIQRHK

Tumour [7] = experiment: Drug uptake in tumour of nude Rowett rat bearing human RT112 cells at 8.51 mg/kg, po administered as a single dose after 16 hrs by LC-MS/MS analysis; format: ADME, organism-based, Neoplasm, RT-112; parameters: dose 8.51 mg/kg, route oral; conditions: in vivo; how it was run: as §2
[8] = biological target: Cyclin-dependent kinase 1 (Homo sapiens, UniProt P06493); experiment: Inhibition of recombinant CDK1; how it was run: as §4
Cyclin-dependent kinase 1, sequence (P06493 whole entry): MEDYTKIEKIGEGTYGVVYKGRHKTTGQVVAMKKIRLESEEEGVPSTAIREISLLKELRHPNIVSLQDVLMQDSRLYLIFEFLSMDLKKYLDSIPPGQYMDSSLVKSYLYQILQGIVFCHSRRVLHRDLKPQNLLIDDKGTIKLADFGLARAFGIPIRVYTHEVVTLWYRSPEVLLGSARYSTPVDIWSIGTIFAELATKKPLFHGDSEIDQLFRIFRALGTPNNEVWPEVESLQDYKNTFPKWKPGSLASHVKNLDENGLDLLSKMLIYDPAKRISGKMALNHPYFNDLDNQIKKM

Mus musculus [9] = experiment: Antiangiogenic activity in po dosed FVB mouse agar chamber model assessed as inhibition of b-FGF-induced angiogenesis around the capsule; format: functional, organism-based
How it was run: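 Female FVB mice implanted subcutaneously with perfluoroalkoxy-Teflon chambers holding 0.8% agar with 20 U/mL heparin, with or without dog VEGF 2 μg/mL or bFGF 0.3 μg/mL. Oral dosing at 10, 30, 50 mg/kg/day in 10% NMP/PEG300 (5 mL/kg), started before implantation and continued 3 days. Capsules were removed 24 h after the last dose. Readout was capsule weight and Tie-2 by ELISA, as % inhibition against vehicle and no-growth-factor background.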

[10] = Oral bioavailability RT112/luc1 cells implanted athymic nude mouse; format: ADME, organism-based; conditions: in vivo
How it was run: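 Female athymic nude mice carrying subcutaneous RT112/luc1 tumors (ca. 300–400 mm3). Dosing was 5 mg/kg iv by tail vein in NMP/PEG200 (1:9) or 20 mg/kg by oral gavage as a suspension in PEG300/D5W (2:1). Groups (n = 4) were sacrificed from 0.083 to 24 h. Plasma and tumor were measured by LC-MS/MS (LOQ 5 ng/mL, 10 ng/g). Noncompartmental analysis used the linear trapezoidal AUC; F was calculated from dose-normalized AUC.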

Tumour [11] = experiment: Drug uptake in tumor of nude rowett rat bearing human RT112 cells at 8.51 mg/kg, po administered as a single dose after 3 hrs by LC-MS/MS analysis; format: ADME, organism-based, Neoplasm, RT-112; parameters: dose 8.51 mg/kg, route oral; conditions: in vivo; how it was run: as §2
Tumour [12] = experiment: Dose normalized AUC in tumor of RT112/luc1 cells implanted athymic nude mouse at 20 mg/kg, po by LC/MS/MS analysis; format: ADME, organism-based, Neoplasm; parameters: dose 20 mg/kg, route oral; conditions: in vivo
How it was run: (§5)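 Female athymic nude mice carried subcutaneous RT112/luc1 tumors (5×10^6 cells, 50% Matrigel; about 300–400 mm3). Dosing was either 5 mg/kg iv by tail vein in NMP/PEG200 (1:9) or 20 mg/kg oral suspension in PEG300/D5W (2:1). Groups of mice (n = 4) were sacrificed at 0.083–24 h. Plasma and tumor levels were measured by LC-MS/MS (LOQ 5 ng/mL, 10 ng/g).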

Tumour [13] = experiment: Drug uptake in tumour of nude Rowett rat bearing human RT112 cells at 4.25 mg/kg, po administered as a single dose after 3 hrs by LC-MS/MS analysis; format: ADME, organism-based, Neoplasm, RT-112; parameters: dose 4.25 mg/kg, route oral; conditions: in vivo; how it was run: as §2
Tumour [14] = experiment: Cmax in tumor of RT112/luc1 cells implanted athymic nude mouse at 5 mg/kg, iv by LC/MS/MS analysis; format: ADME, organism-based, Neoplasm; parameters: dose 5 mg/kg, route intravenous; conditions: in vivo; how it was run: as §5
[15] = Cmax in Wistar rat at 5 mg/kg, iv after 5 mins by LC-MS/MS analysis; format: ADME, organism-based; parameters: dose 5 mg/kg, route intravenous; conditions: in vivo
How it was run: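 Female Wistar rats received either an iv femoral-vein dose of 5 mg/kg in NMP/PEG200 (1:9) or an oral dose of monophosphate salt at 10 mg/kg (free base) in acetate buffer pH 4.6/PEG300. Plasma was sampled by sublingual bleeding at 0.083–24 h (n = 4 staggered, or n = 3–4 serial). Plasma levels were measured by LC-MS/MS (LOQ 10 ng/mL).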

Mus musculus [16] = experiment: Toxicity in athymic nude mouse xenografted with human RT112 cells/luc1 assessed as increase in body weight at 30 mg/kg, po administered for 12 days; conditions: in vivo, 288 h
[17] = biological target: Interleukin-1 receptor-associated kinase 4 (Homo sapiens, UniProt Q9NWZ3); experiment: Inhibition of recombinant IRAK4; how it was run: as §4
Interleukin-1 receptor-associated kinase 4, sequence (Q9NWZ3 whole entry): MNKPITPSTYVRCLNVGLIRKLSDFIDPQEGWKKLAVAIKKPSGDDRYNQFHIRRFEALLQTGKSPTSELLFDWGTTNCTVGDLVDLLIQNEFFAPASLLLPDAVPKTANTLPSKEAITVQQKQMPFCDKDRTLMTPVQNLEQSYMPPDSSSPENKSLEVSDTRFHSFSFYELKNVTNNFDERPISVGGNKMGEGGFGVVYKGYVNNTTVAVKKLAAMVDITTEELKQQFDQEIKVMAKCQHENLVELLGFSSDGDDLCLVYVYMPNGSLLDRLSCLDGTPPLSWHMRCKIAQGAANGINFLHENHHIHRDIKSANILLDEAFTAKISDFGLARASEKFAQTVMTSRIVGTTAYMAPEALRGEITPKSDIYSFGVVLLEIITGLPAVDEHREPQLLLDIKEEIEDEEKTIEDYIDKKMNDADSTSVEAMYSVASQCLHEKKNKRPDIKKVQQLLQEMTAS

[18] = biological target: Serine/threonine-protein kinase pim-2 (Homo sapiens, UniProt Q9P1W9); experiment: Inhibition of recombinant PIM2; how it was run: as §4
Serine/threonine-protein kinase pim-2, sequence (Q9P1W9 whole entry): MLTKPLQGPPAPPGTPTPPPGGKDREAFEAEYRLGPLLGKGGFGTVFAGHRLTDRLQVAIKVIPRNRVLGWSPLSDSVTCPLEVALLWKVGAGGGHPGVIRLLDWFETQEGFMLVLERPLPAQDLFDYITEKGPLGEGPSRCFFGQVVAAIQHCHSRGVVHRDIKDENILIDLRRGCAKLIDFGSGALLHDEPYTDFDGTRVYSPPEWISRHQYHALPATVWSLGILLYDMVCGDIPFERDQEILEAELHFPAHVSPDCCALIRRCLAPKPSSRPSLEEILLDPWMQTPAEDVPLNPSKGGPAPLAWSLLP

[19] = biological target: Proto-oncogene tyrosine-protein kinase receptor Ret (Homo sapiens, UniProt P07949); experiment: Inhibition of recombinant RET
Proto-oncogene tyrosine-protein kinase receptor Ret, sequence (P07949 whole entry): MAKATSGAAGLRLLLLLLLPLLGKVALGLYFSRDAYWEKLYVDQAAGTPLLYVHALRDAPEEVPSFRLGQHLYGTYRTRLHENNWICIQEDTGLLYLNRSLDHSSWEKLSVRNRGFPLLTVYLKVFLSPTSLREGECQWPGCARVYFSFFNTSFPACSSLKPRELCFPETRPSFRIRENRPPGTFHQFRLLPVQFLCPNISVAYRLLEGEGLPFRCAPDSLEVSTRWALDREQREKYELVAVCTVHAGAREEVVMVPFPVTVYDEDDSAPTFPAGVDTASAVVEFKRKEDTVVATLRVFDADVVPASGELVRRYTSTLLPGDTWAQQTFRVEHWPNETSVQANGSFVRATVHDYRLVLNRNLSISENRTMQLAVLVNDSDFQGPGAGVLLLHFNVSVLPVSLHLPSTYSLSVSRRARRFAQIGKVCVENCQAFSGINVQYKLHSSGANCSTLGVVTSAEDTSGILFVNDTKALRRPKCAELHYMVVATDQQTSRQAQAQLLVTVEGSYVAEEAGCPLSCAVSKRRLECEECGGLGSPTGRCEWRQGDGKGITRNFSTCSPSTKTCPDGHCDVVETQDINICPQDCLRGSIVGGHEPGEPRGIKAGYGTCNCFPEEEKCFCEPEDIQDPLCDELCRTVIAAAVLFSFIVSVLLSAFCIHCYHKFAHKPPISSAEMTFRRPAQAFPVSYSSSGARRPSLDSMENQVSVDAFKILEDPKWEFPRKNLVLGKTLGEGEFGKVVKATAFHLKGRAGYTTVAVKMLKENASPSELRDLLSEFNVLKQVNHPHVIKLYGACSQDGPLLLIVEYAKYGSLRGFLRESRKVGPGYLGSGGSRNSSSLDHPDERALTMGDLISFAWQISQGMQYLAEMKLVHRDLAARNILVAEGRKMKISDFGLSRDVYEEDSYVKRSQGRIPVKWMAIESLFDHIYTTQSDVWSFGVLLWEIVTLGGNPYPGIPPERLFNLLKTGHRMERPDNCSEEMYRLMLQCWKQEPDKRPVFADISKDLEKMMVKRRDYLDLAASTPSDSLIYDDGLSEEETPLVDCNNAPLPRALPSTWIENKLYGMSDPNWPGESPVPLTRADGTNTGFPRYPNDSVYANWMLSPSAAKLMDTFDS
How it was run: (§6)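 Purified recombinant kinases were tested under optimized conditions with peptide substrates. ATP was set at each kinase's Km. Phosphorylation was read out by microfluidic mobility shift, and IC50 values were determined.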

RT-112 [20] = experiment: Antitumor activity against human RT112 cells xenografted in nude rowett rat assessed as tumor regression at 15 mg/kg, po qd administered for 20 days; format: functional; how it was run: as §3
J82 = experiment: Antiproliferative activity against human J82 cells after 72 hrs; format: functional, cell-based; conditions: J82, 72 h
How it was run: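 Bladder cancer lines from ATCC or DSMZ were seeded in 96-well plates (RT4, RT112 at 8500 cells/well; others at 5000 cells/well) in growth medium. Compound dilutions or DMSO were added 24 h later and incubated 72 h. Cells were fixed with glutaraldehyde, stained with 0.05% methylene blue and eluted with 3% HCl, then OD650 nm was read.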

[21] = biological target: Non-receptor tyrosine-protein kinase TYK2 (Homo sapiens, UniProt P29597); experiment: Inhibition of recombinant TYK2; how it was run: as §6
Non-receptor tyrosine-protein kinase TYK2, sequence (P29597 whole entry): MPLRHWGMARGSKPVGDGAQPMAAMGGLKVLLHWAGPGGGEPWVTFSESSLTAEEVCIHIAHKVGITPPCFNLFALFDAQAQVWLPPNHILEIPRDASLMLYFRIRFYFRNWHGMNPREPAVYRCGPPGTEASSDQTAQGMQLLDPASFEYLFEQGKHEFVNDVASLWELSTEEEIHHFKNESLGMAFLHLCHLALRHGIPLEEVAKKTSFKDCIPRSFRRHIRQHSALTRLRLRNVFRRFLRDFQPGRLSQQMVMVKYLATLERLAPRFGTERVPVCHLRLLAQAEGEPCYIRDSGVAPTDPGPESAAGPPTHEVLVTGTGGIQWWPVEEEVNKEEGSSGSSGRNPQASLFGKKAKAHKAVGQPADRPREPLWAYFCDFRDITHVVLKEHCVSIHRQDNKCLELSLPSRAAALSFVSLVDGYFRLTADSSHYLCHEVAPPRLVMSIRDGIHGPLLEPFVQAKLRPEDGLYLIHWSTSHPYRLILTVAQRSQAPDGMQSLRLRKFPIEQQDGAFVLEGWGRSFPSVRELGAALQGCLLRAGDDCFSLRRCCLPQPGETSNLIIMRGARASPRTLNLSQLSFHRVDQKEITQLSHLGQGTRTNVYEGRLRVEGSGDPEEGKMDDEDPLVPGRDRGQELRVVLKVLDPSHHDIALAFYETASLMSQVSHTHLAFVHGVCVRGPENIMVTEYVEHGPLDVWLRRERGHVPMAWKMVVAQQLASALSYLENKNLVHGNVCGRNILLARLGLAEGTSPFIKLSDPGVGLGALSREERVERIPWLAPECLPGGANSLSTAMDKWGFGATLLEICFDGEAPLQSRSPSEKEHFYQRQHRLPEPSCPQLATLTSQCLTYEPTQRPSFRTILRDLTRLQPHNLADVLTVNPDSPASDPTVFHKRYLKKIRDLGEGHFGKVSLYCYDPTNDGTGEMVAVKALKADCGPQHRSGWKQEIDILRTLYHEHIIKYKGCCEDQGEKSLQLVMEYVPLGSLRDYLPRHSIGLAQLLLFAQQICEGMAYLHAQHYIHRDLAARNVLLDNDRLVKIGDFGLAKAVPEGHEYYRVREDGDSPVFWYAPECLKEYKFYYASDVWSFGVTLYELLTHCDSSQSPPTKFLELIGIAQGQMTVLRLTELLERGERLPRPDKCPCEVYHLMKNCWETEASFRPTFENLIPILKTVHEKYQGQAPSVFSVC

[22] = biological target: Protein kinase C theta type (Homo sapiens, UniProt Q04759); experiment: Inhibition of recombinant PKCtheta; how it was run: as §4
Protein kinase C theta type, sequence (Q04759 whole entry): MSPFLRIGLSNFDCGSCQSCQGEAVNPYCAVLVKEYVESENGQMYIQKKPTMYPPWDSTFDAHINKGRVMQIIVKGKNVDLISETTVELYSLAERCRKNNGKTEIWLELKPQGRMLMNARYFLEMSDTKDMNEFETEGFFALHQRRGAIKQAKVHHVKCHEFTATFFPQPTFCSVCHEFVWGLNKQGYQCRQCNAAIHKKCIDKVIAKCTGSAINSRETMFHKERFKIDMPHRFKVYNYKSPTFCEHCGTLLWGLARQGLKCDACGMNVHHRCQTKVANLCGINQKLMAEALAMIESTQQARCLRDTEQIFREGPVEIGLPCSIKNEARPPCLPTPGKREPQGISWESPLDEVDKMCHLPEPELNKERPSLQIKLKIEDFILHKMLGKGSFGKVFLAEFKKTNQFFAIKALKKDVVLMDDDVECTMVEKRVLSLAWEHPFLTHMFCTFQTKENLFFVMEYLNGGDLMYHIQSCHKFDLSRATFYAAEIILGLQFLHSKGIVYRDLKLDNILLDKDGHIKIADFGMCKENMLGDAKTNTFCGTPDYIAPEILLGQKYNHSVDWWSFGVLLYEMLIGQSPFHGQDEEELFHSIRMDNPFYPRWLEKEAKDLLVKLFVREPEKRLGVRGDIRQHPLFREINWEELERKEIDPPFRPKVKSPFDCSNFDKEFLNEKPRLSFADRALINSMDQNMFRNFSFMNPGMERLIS

[23] = biological target: Tyrosine-protein kinase HCK (Homo sapiens, UniProt P08631); experiment: Inhibition of recombinant HCK; how it was run: as §4

Tyrosine-protein kinase Lck, sequence (P06239 whole entry): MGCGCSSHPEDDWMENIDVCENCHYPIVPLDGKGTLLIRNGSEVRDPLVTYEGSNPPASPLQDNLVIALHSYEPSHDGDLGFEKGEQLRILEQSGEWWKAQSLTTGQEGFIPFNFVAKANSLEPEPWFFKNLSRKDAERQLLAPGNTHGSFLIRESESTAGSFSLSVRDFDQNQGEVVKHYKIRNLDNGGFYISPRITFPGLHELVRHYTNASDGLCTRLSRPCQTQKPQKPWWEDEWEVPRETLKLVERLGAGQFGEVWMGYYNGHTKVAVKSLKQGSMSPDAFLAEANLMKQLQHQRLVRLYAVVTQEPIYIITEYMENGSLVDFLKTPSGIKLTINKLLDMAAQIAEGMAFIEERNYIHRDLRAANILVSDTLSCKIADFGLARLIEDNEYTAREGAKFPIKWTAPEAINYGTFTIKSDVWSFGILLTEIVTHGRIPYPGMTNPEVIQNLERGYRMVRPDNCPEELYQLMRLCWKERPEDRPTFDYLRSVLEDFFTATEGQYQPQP

- IC50 [1]: 2.5 µM
- Drug uptake (Tumour [2]): 1.52 nmol/g
- IC50 [3]: 0.18 µM
- IC50 [5]: > 10 µM
- IC50 [6]: > 10 µM
- Drug uptake (Tumour [7]): 0.62 nmol/g
- IC50 [8]: > 10 µM
- bioavailability [10]: 32%
- Drug uptake (Tumour [11]): 1.96 nmol/g
- AUC/dose (Tumour [12]): 1.85 nmol·h/g
- Drug uptake (Tumour [13]): 0.83 nmol/g
- Cmax (Tumour [14]): 1.68 nmol/g
- Cmax [15]: 970 nM
- IC50 [17]: > 10 µM
- IC50 [18]: > 10 µM
- IC50 [19]: > 10 µM
- IC50 [21]: > 10 µM
- IC50 [22]: > 10 µM
- IC50 [23]: > 10 µM
SMILES: CCN1CCN(c2ccc(Nc3cc(N(C)C(=O)Nc4c(Cl)c(OC)cc(OC)c4Cl)ncn3)cc2)CC1.O=P(O)(O)O [INFIGRATINIB PHOSPHATE]
- Activity (RT-112 [4]): 66%
- inhibition (Mus musculus [9]): Dose-dependent effect
- Activity (Mus musculus [16]): 10%
- Activity (RT-112 [20]): 73%
- IC50 (J82): > 3 µM
